# Published values collected from several papers.
# MAPK14: Mitogen-activated protein kinase 14 (MAPK14, Homo sapiens, UniProt Q16539)
# LRRK2 G2019S: Leucine-rich repeat serine/threonine-protein kinase 2 (LRRK2, Homo sapiens, UniProt Q5S007, G2019S)
# PDE3A: cGMP-inhibited 3',5'-cyclic phosphodiesterase 3A (PDE3A, Homo sapiens, UniProt Q14432)
Compound,target,read-out,mode,method,IC50 [nM]
CC(C)C[C@H](NC(=O)[C@H]1O[C@@H]1C(=O)O)C(=O)NCCCCN=C(N)N,"Dipeptidyl peptidase 1 (CTSC, Homo sapiens, UniProt P53634)",enzyme activity,inhibitor,,735
Cc1cnc(-c2ccc(-c3ccc(NC(=O)Nc4c(F)cc(F)cc4F)cc3F)c3c2C(=O)NC3)[nH]1,"Serine/threonine-protein kinase PLK4 (PLK4, Homo sapiens, UniProt O00444)",enzyme activity,inhibitor,,4.8
CNc1nc(C)nc(N[C@H]2CCC[C@@H](C(=O)NCc3ccc(C#N)cc3C(F)(F)F)C2)n1,"Bifunctional epoxide hydrolase 2 (Ephx2, Rattus norvegicus, UniProt P80299)",enzyme activity,inhibitor,,2.9
CC1Cc2ccccc2N1C(=O)NCCCCN(C)[C@@H]1Cc2cccc3[nH]c(=O)n(c23)C1 (mixture of isomers),"5-hydroxytryptamine receptor 1A (HTR1A, Homo sapiens, UniProt P08908)",ligand displacement,,radioligand,25.6
CC(C)(C)n1nc(-c2ccc3nc(OC4CC4)ccc3c2)c(C(N)=O)c1N,MAPK14,cell-free assay,,,> 10000
N#C/C(=C\c1ccc(O)c(O)c1)C(=O)OC/C=C/c1ccccc1,LRRK2 G2019S,enzyme activity,inhibitor,radiometric,231
COc1ccc2c(Oc3ccc4c(C(=O)Nc5ccccc5N)cccc4c3)ccnc2c1,MAPK14,enzyme activity,inhibitor,,> 500
CCOCc1nc(O)c(-c2nnc(Cc3ccc(Cl)cn3)o2)c(O)c1-c1c(OC)cccc1OC,"Alpha-2C adrenergic receptor (ADRA2C, Homo sapiens, UniProt P18825)",ligand displacement,,radioligand,> 30000
Cn1c(=O)c([N+](=O)[O-])c(Cl)c2ccccc21,"Adenylate cyclase type 1 (Homo sapiens, UniProt Q08828)",cAMP,,,300
COc1ccc(C2=NN(C3CCCCCC3)C(=O)[C@@H]3CC=CC[C@H]23)cc1-c1ccc(C(N)=O)cc1 (relative stereo),PDE3A,enzyme activity,inhibitor,,7940
COc1cc(C[C@H]2C(=O)OC[C@@H]2Cc2ccc(OC)c(OC)c2)ccc1O,PDE3A,enzyme activity,inhibitor,,> 20000
CC(Cc1ccc(O)c(O)c1)C(C)Cc1ccc(O)c(O)c1 (centres unmarked),"Leucine-rich repeat serine/threonine-protein kinase 2 (LRRK2, Homo sapiens, UniProt Q5S007)",enzyme activity,inhibitor,radiometric,456
COCCOCOc1ccc(C(=O)/C=C/c2ccc(C(=O)O)cc2)cc1C12CC3CC(CC(C3)C1)C2,"Inhibitor of nuclear factor kappa-B kinase subunit beta (IKBKB, Homo sapiens, UniProt O14920)",enzyme activity,inhibitor,TR-FRET,16700
CC(C)(C)n1nc(-c2cnc3cc(OC4CC4)ccc3c2)c(C(N)=O)c1N,"Death-associated protein kinase 3 (DAPK3, Homo sapiens, UniProt O43293)",cell-free assay,,,> 10000
CC1=CC[C@@H](C(C)(C)O)CC1,"Urease subunit beta (ureB, Helicobacter pylori, UniProt P69996)",enzyme activity in cells,inhibitor,absorbance,9350
O=c1ccc2cc(O)c(O)cc2o1,LRRK2 G2019S,enzyme activity,inhibitor,radiometric,358
CCCCCCOC(=O)c1ccccc1C(=O)c1ccc(N(CC)CC)cc1O,"Estrogen receptor (ESR1, Homo sapiens, UniProt P03372)",reporter gene,antagonist,,4760
CN1CCN(c2ccc(Nc3ncc4cc(C#N)c(=O)n(C5CCCC5)c4n3)cc2)CC1,"Mitogen-activated protein kinase kinase kinase kinase 4 (MAP4K4, Homo sapiens, UniProt O95819)",enzyme activity,inhibitor,,245
CNC(=O)c1cc2c(Oc3ccc(NC(=O)C4(C(=O)Nc5ccc(F)cc5)CC4)cc3)ccnc2cc1OC,"Macrophage-stimulating protein receptor (MST1R, Homo sapiens, UniProt Q04912)",enzyme activity,inhibitor,radiometric,43
COc1cc2c(cc1OC)-c1c/c(=N\c3c(C)cc(C)cc3C)n(C)c(=O)n1CC2,PDE3A,enzyme activity,inhibitor,FP,0.067
